Laboratory results published in PubChem BioAssay AID2152 (The Scripps Research Institute Molecular Screening Center, 2009).
Out of some 2,300 compounds screened, about 25 (1%) were called active. This excerpt belongs to a sample that is enriched for actives. A number with no mark means an inactive call.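 How the source made its calls: active means mean inhibition over three replicate wells above the hit threshold derived in the earlier primary screen (cut at about 45% in these data); inactive means the rest.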

What follows are molecules tested on Hepatitis C virus core protein (core106 dimerization) (assay: blockers of core106 self-association – biochemical, TR-FRET, triplicate, confirmation (AID 2152;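 further: 0% = DMSO wells and 100% = unlabelled core106 competitor control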)). Details: TR-FRET GST-/Flag-core106 dimerization, HTRF; at 5 µM; stronger effect = higher value.
How it was run: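 Test system: GST- and Flag-tagged HCV core106 peptides, dimerization via antibody TR-FRET / Amount: 17 nM Flag- plus 13.5 nM GST-core106 / Probe or stimulus: Eu(K)-anti-GST plus XL665-anti-FLAG antibodies / Compound dosing: one 5 µM dose, 0.5% DMSO / Times: 4 h incubation, 22.5 °C / Technique: TR-FRET, 340 nm excitation, 671/617 nm emission / Evaluation: percent inhibition from emission ratio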
`COc1ccc2c(c1)[nH]c(=O)c1sc3ccccc3c12` was tested, and the inhibition was -0.73%.
In the case of `N#Cc1c(-c2cccc(F)c2)cc(-c2ccccc2)nc1Br`, the inhibition is reported as 9.78%.
Work on `Cc1cc(C#N)c(C)n1-c1cc(S(=O)(=O)N2CCOCC2)ccc1N1CCCC1` yielded an inhibition of 2.12%.
`CCOc1cc(/C=N\NC(=O)c2ccc(NC(=O)C(C)(C)C)cc2)ccc1OC(=O)c1cccc(C)c1` gave an inhibition of -6.21%.
In the case of `COc1ccc(C2=NN(c3nc(-c4ccccc4)c(CC(=O)O)s3)C(c3ccco3)C2)cc1` (configuration not stated), the inhibition is reported as 51.3% (active).
`CC(C)C(C)(C#N)NC(=O)CSc1nc2scc(-c3ccco3)c2c(=O)n1-c1ccccc1` (configuration not stated) gave an inhibition of -0.21%.
`CCCN(CCC)C(=O)c1cc(-c2ccc3c(c2)OCO3)nc2ccccc12` showed an inhibition of -2.46%.
`CC1CC1C(=O)Nc1nc(-c2cccs2)c(-c2cccs2)s1` (configuration not stated) showed an inhibition of 7.18%.
`CCOC(=O)c1ccc(NC(=O)COc2ccc(-n3cnnn3)cc2)cc1` was tested, and the inhibition was 3.21%.
`Cc1ccc(C)c(NC(=O)CN(C)C(=O)c2cccc(-n3cccc3)c2)c1` gave an inhibition of 4.94%.
In the case of `O=C1CC(c2ccco2)Cc2nc(N3CCc4ccccc4C3)ncc21` (configuration not stated), the inhibition is reported as 0.9%.
`Cc1ccc(OCC(=O)c2cc(C)c(C)cc2C)c([N+](=O)[O-])n1` showed an inhibition of -9.54%.
`Cc1ccc(Cn2c(SCC(=O)Nc3cc(C)on3)nc3ccccc3c2=O)cc1` showed an inhibition of 9.61%.
`COc1cccc(-n2c(SCC(=O)Nc3cc(C)on3)nc3c([nH]c4ccccc43)c2=O)c1` gave an inhibition of -2.22%.
With `COc1ccc2c(c1[N+](=O)[O-])CCC/C2=N/OC(=O)c1ccccc1SC` the inhibition was -1.21%.
With `CC(C)[C@H](NS(=O)(=O)c1ccccc1)C(=O)OCC(=O)N1N=C(c2ccc(Cl)cc2)CC1c1ccco1` (some centres not stated) the inhibition was -2.37%.
With `CCN(CC(=O)Nc1c(F)cccc1F)C(=O)c1cccc(-n2cccc2)c1` the inhibition was 3.91%.
In the case of `Cc1ccc(N2C(=O)N3[C@H](c4ccc(F)cc4)[C@@H]4C(=O)N(C5CCCCC5)C(=O)[C@@H]4[C@]3(Cc3ccccc3)C2=O)cc1`, the inhibition is reported as -1.83%.
In the case of `Cc1ccc(C2CC(=O)N3CN(c4ccc(Br)cc4)CSC3=C2C#N)o1` (configuration not stated), the inhibition is reported as -1.74%.
Work on `CCn1cc([N+](=O)[O-])c(C(=O)N2N=C(c3cccc4ccccc34)CC2c2ccccc2O)n1` (configuration not stated) yielded an inhibition of 7.15%.
`Cc1ccc(-c2csc(N3N=C(c4ccccc4)/C(=C\c4ccc(N(C)C)cc4)C3=O)n2)cc1` was tested, and the inhibition was 1.99%.
Molecule `Cc1csc(SCC(=O)Nc2sc3c(c2C#N)CCC3)n1` has an inhibition of -4.85%.
Molecule `O=C(NCc1ccco1)C1Cc2ccccc2CN1S(=O)(=O)c1ccccc1F` (configuration not stated) has an inhibition of 18.4%.
In the case of `O=C(Nc1ccc(Cl)c(Cl)c1)Nc1nnc(-c2ccncc2)s1`, the inhibition is reported as 38.8%.
`Cc1ccc2nc(/C(C#N)=C\c3ccc(Oc4ccc(C(F)(F)F)cc4[N+](=O)[O-])cc3)[nH]c2c1` showed an inhibition of -6.22%.
`CN(CC(=O)Nc1ccc(F)cc1)C(=O)c1cc(-c2ccco2)nc2ccccc12` was tested, and the inhibition was 13.3%.
`O=c1nc2s/c(=C\c3ccco3)c(=O)n2nc1Cc1ccc(F)cc1` was tested, and the inhibition was 14.3%.
Molecule `CCOC(=O)c1nn(-c2ccccc2C)c2nc(-c3ccc(Cl)cc3)c(C#N)c(=O)n12` has an inhibition of 3.54%.
`CC1Cc2ccccc2N1Cc1cc(=O)n2ccsc2n1` (configuration not stated) showed an inhibition of 3.14%.
`Cc1ccc2c(c1C)NC(C(=O)O)C1CC=CC21` (configuration not stated) was tested, and the inhibition was 17.4%.
Molecule `CC1(OC(=O)CCc2ccccc2)C(=O)C=C2C=C(c3ccc(C#N)cc3)N(c3ccccc3)C=C2C1=O` (configuration not stated) has an inhibition of 1.14%.
For `O=C(O)CCC(=O)N1N=C(c2cccs2)CC1c1cn(-c2ccccc2)nc1-c1ccccc1` (configuration not stated), the inhibition was 7.42%.
Work on `O=C(O)C/C(=C\c1cc(Cl)c2c(c1)OCO2)c1nc2ccccc2s1` yielded an inhibition of 4.02%.
`CSc1nc(N(C)CCO)c2sc3nc(-c4ccco4)c4c(c3c2n1)CCC4` gave an inhibition of -23.5%.
`O=C(COC(=O)c1ccccc1Oc1ccccc1)NCc1ccco1` showed an inhibition of -1.91%.
`COc1ccc(NS(=O)(=O)c2ccc(O)c(NC(=O)c3cc4c(C)nn(-c5ccc(F)cc5)c4s3)c2)cc1` gave an inhibition of -2.83%.
With `C=CCn1c(C)cc(C2=NNC(=Nc3ccc(C)cc3)SC2)c1C` the inhibition was -4.54%.
For `COc1cccc(/C=N/NC(=O)c2nc(-c3ccccc3)cc(-c3ccccc3)n2)c1`, the inhibition was 6.79%.
Work on `COc1ccc(-c2cc(OC(=O)c3ccc(F)cc3)c3c(C)oc(C)c3c(=O)c2)cc1` yielded an inhibition of 0.02%.
Molecule `CC[C@@H](C)CN1C(=O)N[C@@H](c2ccccc2)C(C(C)=O)=C1C` has an inhibition of 5.08%.
In the case of `O=C1C(Cc2ccccc2)S/C(=N/N=C/c2ccco2)N1c1ccccc1` (configuration not stated), the inhibition is reported as -8.03%.
For `N#CC1=C(N)SC(N)=C(C#N)C1c1ccnc2ccccc12`, the inhibition was 46.8% (active).
For `O=C1c2ccccc2C(Nc2ccc3c(c2)OCO3)N1Cc1ccc2c(c1)OCO2` (configuration not stated), the inhibition was -1.13%.
`N#CC1=C(N)SC(N)=C(C#N)C1CCc1ccccc1` showed an inhibition of -1.8%.
Molecule `Cc1cc(-c2csc(NC(=O)c3cc4ccccc4o3)n2)c(C)n1C` has an inhibition of 22.5%.
With `Cc1ccc(NC(=O)Nc2nnc(Cc3ccc([N+](=O)[O-])cc3)s2)cc1` the inhibition was 6.61%.
Work on `Cc1ccc(O)c(N=CC2=C(O)c3ccccc3C2=O)c1` yielded an inhibition of 7.52%.
In the case of `COc1cccc(NC(=S)Nc2cc(C)cc(C)n2)c1`, the inhibition is reported as 72.9% (active).
Work on `Cc1ccc(Cn2c(C(C)Nc3nc(-c4ccc(Cl)c([N+](=O)[O-])c4)cs3)nc3cc(C(F)(F)F)ccc32)cc1` (configuration not stated) yielded an inhibition of 5.29%.
`Cc1cc(Br)c2nc3c(c(C(=O)O)c2c1)CCCCC3` was tested, and the inhibition was 46.4% (active).
`O=C(CN(c1ccc(Cl)c(C(F)(F)F)c1)S(=O)(=O)c1ccccc1)N/N=C/c1cccc2c1OCCO2` was tested, and the inhibition was -4.47%.
`CCCCN(C(=O)c1cc(-c2ccco2)nc2ccccc12)c1c(N)n(CCCC)c(=O)[nH]c1=O` gave an inhibition of -1.63%.
`CCCCc1nc2sc3c(SCC(=O)NCc4ccco4)ncnc3c2c2c1CCC2` was tested, and the inhibition was 52.8% (active).
For `C/C=C\C=C/C(=O)Nc1cccc(C2=NOC3(C2)C[C@@H](C(N)=O)N(C(=O)/C=C/CC)C3)c1` (some centres not stated), the inhibition was 5.44%.
`N#Cc1ccsc1NC(=O)COc1ccc(-c2nnco2)cc1` was tested, and the inhibition was 3.2%.
In the case of `Cc1ccc2nc(N3CCN(S(=O)(=O)c4ccc5c(c4)OCCO5)CC3)c(C#N)cc2c1`, the inhibition is reported as 14.6%.
In the case of `COc1ccccc1N1CCN(C(=O)c2ccc3c(c2)NC(=O)C(CSCc2ccccc2C)N3)CC1` (configuration not stated), the inhibition is reported as 25.3%.
